Assay results as given in ChEMBL document CHEMBL4765238, “Structure-Based Discovery and Optimization of Benzo[ d]isoxazole Derivatives as Potent and Selective BET Inhibitors for Potential Treatment of Castration-Resistant Prostate Cancer (CRPC)” (J Med Chem, 2018).
Activity calls are given as the source filed them. The rule behind the calls is not given here.

What was measured:
DU-145 = assay: Antiproliferative activity against AR-negative human DU-145 cells assessed as reduction in cell viability incubated for 72 hrs by cell-titer glo assay; format: functional, cell-based; conditions: DU-145, 72 h
MV4-11 = assay: Antiproliferative activity against human MV4-11 cells assessed as reduction in cell viability incubated for 120 hrs by cell-titer glo assay; format: functional, cell-based; conditions: MV4-11, 120 h
HT-29 = assay: Antiproliferative activity against human HT-29 cells assessed as reduction in cell viability incubated for 120 hrs by cell-titer glo assay; format: functional, cell-based; conditions: HT-29, 120 h
U2OS = assay: Antiproliferative activity against human U2OS cells assessed as reduction in cell viability incubated for 72 hrs by cell-titer glo assay; format: functional, cell-based
NCI-H1975 = assay: Antiproliferative activity against human NCI-H1975 cells assessed as reduction in cell viability incubated for 72 hrs by cell-titer glo assay; format: functional, cell-based; conditions: NCI-H1975, 72 h
HFL1 = assay: Cytotoxicity against human HFL1 cells assessed as reduction in cell viability incubated for 72 hrs by cell-titer glo assay; format: cell-based; conditions: HFL1, 72 h
LNCaP C4-2B [1] = assay: Inhibition of colony formation in human LNCaP C4-2B cells incubated for 14 days by crystal violet staining based assay; format: functional, cell-based; conditions: dose 0.5-2 µM, time 14.0 day
Summary of the method: (§1)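 C4-2B cells cultured with vehicle (DMSO) or compound at 0.5, 1.0 or 2.0 μM for 14 days, then colonies stained and counted against vehicle.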

LNCaP [2] = assay: Inhibition of BET bromodomain in human LNCaP cells assessed as suppression of TMPRSS2 mRNA expression at 5 uM incubated for 48 hrs by SYBR green dye based qRT-PCR analysis; format: cell-based
Summary of the method: (§2)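 LNCaP or VCaP cells exposed to vehicle (DMSO) or compound at 5 µM for 48 h; mRNA levels measured by qRT-PCR; mean ± s.e.m., n = 3; two-tailed Student's t-test.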

VCaP [3] = assay: Inhibition of BET bromodomain in human VCaP cells assessed as suppression of TMPRSS2 mRNA expression at 5 uM incubated for 48 hrs by SYBR green dye based qRT-PCR analysis; format: cell-based; summary of the method: as §2
VCaP [4] = assay: Inhibition of BET bromodomain in human VCaP cells assessed as suppression of ERG mRNA expression at 5 uM incubated for 48 hrs by SYBR green dye based qRT-PCR analysis; format: cell-based; summary of the method: as §2
VCaP [5] = assay: Inhibition of BET bromodomain in human VCaP cells assessed as suppression of full-length androgen receptor mRNA expression at 5 uM incubated for 48 hrs by SYBR green dye based qRT-PCR analysis; format: cell-based; summary of the method: as §2
VCaP [6] = assay: Inhibition of BET bromodomain in human VCaP cells assessed as suppression of AR-V7 mRNA expression at 5 uM incubated for 48 hrs by SYBR green dye based qRT-PCR analysis; format: cell-based; summary of the method: as §2
22Rv1 = assay: Inhibition of BET bromodomain in human 22Rv1 cells assessed as suppression of full-length androgen receptor protein expression at 1 to 16 uM incubated for 48 hrs by western blot analysis; format: cell-based; conditions: dose 1-16 µM
LNCaP [7] = assay: Inhibition of BET bromodomain in human LNCaP cells transfected with Luc-tagged PSA and renilla luciferase assessed as reduction in PSA transcriptional activity measured after 24 hrs by dual luciferase reporter gene assay; format: cell-based; conditions: dose 0.4-10 µM
Summary of the method: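 LNCaP cells transfected with a PSA-luc reporter plasmid, then treated with vehicle or compound at 0.4, 2.0 or 10.0 µM; PSA transcriptional activity read by luciferase; mean ± s.e.m., n = 3; two-tailed Student's t-test.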

[8] = Cmax in Sprague-Dawley rat at 2 mg/kg, iv by LC/MS analysis; format: ADME, organism-based; parameters: route intravenous, dose 2 mg/kg; conditions: in vivo
Summary of the method: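 Sprague-Dawley rats dosed iv at 2 mg/kg (a separate oral arm received 10 mg/kg); plasma exposure parameters derived from the concentration–time profile.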

LNCaP C4-2B [9] = assay: Antitumor activity against human LNCaP C4-2B cells xenografted in CB17/IcrHSD-Prkdc-SCID mouse assessed as tumor growth inhibition at 50 mg/kg, ip administered 5 times per week for 25 days by caliper analysis; format: functional; conditions: 600 h, time 25 day, read-out: TGI
Summary of the method: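 C4-2B cells xenografted in mice; once tumours reached about 100 mm3, mice were randomized and given vehicle or compound at 50 mg/kg i.p. five times per week for 25 days; tumour volume (mean ± s.e.m.) and body weight tracked.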

LNCaP C4-2B [10] = assay: Inhibition of colony formation in human LNCaP C4-2B cells at 0.5 uM incubated for 14 days by crystal violet staining based assay; format: functional, cell-based; conditions: time 14.0 day; summary of the method: as §1
[11] = Toxicity in CB17/IcrHSD-Prkdc-SCID mouse xenografted with human LNCaP C4-2B cells assessed as effect on body weight at 50 mg/kg, ip administered 5 times per week for 25 days; format: organism-based; conditions: in vivo, 600 h, time 25 day
Summary of the method: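 C4-2B xenograft mice randomized once tumors reached about 100 mm3. Vehicle or compound given i.p. at 50 mg/kg, five times per week, over a 25-day treatment period. Tolerability judged from body weight, tracked across treatment days, and from general behaviour.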

| SMILES | IC50 (DU-145) | IC50 (MV4-11) | IC50 (HT-29) | IC50 (U2OS) | IC50 (NCI-H1975) | IC50 (HFL1) | inhibition (LNCaP C4-2B [1]) | inhibition (LNCaP [2]) | inhibition (VCaP [3]) | inhibition (VCaP [4]) | inhibition (VCaP [5]) | inhibition (VCaP [6]) | inhibition (22Rv1) | inhibition (LNCaP [7]) | Cmax [8] | inhibition in vivo at 50 mg/kg (LNCaP C4-2B [9]) | inhibition (LNCaP C4-2B [10]) | Activity [11] |
| --- | --- | --- | --- | --- | --- | --- | --- | --- | --- | --- | --- | --- | --- | --- | --- | --- | --- | --- |
| COc1cc2onc(C)c2cc1NS(=O)(=O)c1cc(Br)ccc1OC | > 6000 nM | 400 nM | 400 nM | > 5000 nM | 2500 nM | 18200 nM | Dose-dependent effect | Active | Active | Active | Active | Active | Active | Dose-dependent effect | 1390 ng/mL | 70% | Active | Non-Toxic |
| Cc1noc2ccc(-c3nc4ccc(N5CCOC[C@@H]5C)cc4n3CC3CCCCC3)cc12 | > 6000 nM | 400 nM | 400 nM | > 5000 nM | > 5000 nM | 15900 nM | Dose-dependent effect | Active | Active | Active | Active | Active | Active | Dose-dependent effect | 807 ng/mL | 51% | Active | Non-Toxic |
